S100A4 inh HTS = blocks human S100A4 binding to myosin IIA peptide | inhibition, % at 10.7 µM | AID 652163 | S100A4/TAMRA-MyoIIA peptide fluorescence polarization | 360,000 compounds, 0.14% hits | P26447;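 active means mean inhibition of at least 70% across replicates, with every replicate also reaching that level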
Target sequence (P26447 whole entry, looked up): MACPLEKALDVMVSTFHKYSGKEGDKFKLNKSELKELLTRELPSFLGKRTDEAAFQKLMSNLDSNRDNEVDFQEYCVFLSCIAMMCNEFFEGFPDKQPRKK
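System – human S100A4 monomer protein, biochemical binding assay · Buffer or medium – Calcium-containing HEPES buffer, pH 7.2 · Timing – 5 min between mix addition and reading · Also added – TAMRA-labelled myosin IIA heavy-chain peptide probe, 5 nM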
INS-1E GSIS act = primary screen for activators of insulin secretion dependent on glucose, INS-1E cells, GLuc reporter luminescence; INS-1E GLuc reporter insulin secretion, 2-3 h; activation, % at 16.6 µM; 370,000 compounds, 0.61% hits; AID 743287;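 active means lowest replicate activation of at least 40%, so every replicate reaches that level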;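 further: 0% = median of neutral control wells and 100% = median of IBMX positive control wells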
ERp5 inh = inhibitors of human ERp5; Q15084; ERp5 insulin aggregation, absorbance 650 nm, 90 min; inhibition, % at 9.99 µM; 350,000 compounds, 0.05% hits; AID 651711;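 active means mean replicate inhibition above about 25%, with every replicate also reaching it, limit read from the data, passing the limit was not always enough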
Target sequence (Q15084 whole entry, looked up): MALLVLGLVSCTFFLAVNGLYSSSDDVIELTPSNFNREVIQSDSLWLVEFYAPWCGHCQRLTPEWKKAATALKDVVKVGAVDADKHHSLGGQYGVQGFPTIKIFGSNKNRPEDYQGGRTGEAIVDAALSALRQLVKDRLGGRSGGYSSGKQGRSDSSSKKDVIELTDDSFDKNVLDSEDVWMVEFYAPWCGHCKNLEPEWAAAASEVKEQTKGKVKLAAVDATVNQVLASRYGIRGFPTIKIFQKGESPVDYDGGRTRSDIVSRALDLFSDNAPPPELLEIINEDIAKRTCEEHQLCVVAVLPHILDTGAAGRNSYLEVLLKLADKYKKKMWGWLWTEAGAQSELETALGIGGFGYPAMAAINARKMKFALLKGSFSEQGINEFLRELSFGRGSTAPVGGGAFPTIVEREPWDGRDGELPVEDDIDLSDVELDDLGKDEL
PDI turbidity = PDI (human) enzyme inhibition; P07237; 350,000 compounds, 0.052% hits; PDI insulin aggregation turbidity, A650, 90 min; inhibition, % at 10 µM; AID 588391;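 active means mean inhibition across replicates of 30% or more, whatever share of single replicates reach that level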
SIRT5 block = sirtuin-5 (human) deacylase inhibition; 330,000 compounds, 1.1% hits; Purified SirT5, succinyl-peptide AMC, trypsin-coupled fluorescence; inhibition, % at 15 µM; Q9NXA8; in the data active means inhibition above about 15%
The depositor's hits bear a star; ? = inconclusive; . = no result shown. Rows were chosen to be rich in hits. Some 1.5% of all compounds tested hit in one or more screens of this group.

SMILES | S100A4 inh HTS | INS-1E GSIS act | ERp5 inh | PDI turbidity | SIRT5 block
CCC(C)NC(=O)CSc1ncnc2sccc12 (stereo not drawn) | 0 | -9 | ? | -1 | 0
O=C(Nc1ccc(Cl)cc1)N1C[C@H]2[C@@H](c3ccccc31)[C@@H](CO)N2C(=O)c1ccccn1 | 1 | -14 | -3 | . | -4
NC(=O)c1ccsc1NC(=O)CSc1ncnc2sccc12 | 4 | 57* | 4 | 12 | 1
COC(=O)C1=C(C(=O)OC)C(c2ccccc2O)c2sc(=O)[nH]c2S1 (stereo not drawn) | -4 | -10 | 7 | -6 | 16*
Cc1cccc(Nc2nnc(SCC(=O)c3c(N)n(C4CC4)c(=O)[nH]c3=O)s2)c1 | -11 | -9 | -7 | 5 | 16*
CC(=O)Nc1ccc(NC(=O)C(C)n2nc([N+](=O)[O-])c(Br)c2C)cc1 (stereo not drawn) | 17 | 6 | -5 | -6 | -2
COc1ccccc1NC(=O)COC(=O)c1ccc([N+](=O)[O-])s1 | -3 | -7 | 1 | 4 | 23*
O=C(C[C@H]1CC[C@@H](NC(=O)Nc2ccc3c(c2)OCO3)[C@H](CO)O1)NCc1ccccc1 | 12 | -3 | -1 | . | -3
CCCCCCNC(=O)c1ccc(Br)o1 | 2 | 3 | 0 | 2 | 32*
CN1CCC(=O)N([C@H](CSc2ccccc2)c2ccccc2)CC1 | -2 | -14 | 4 | 7 | .
CO[C@@H]1CC[C@@H]2CCN(C)C(=O)C[C@H](c3ccccc3)CN(C)C(=O)c3cccc(C#N)c3OC[C@@H]1O2 | 0 | 4 | 7 | . | 25*
COc1ccc(C(C)(O)c2nc(-c3ccccc3)cs2)cc1 (stereo not drawn) | -4 | -31 | -3 | 1 | .
O=S(=O)(Cc1ccccc1)N1[C@@H]2CNC[C@H]1C2c1ccc(/C=C/c2ccccc2)cc1 (stereo partly drawn) | . | -26 | . | . | .
CCCNC(=O)Nc1ccc2c(c1)C(=O)N(C)C[C@H](OC)[C@H](C)CN(Cc1ccccn1)[C@@H](C)CO2 | . | -5 | . | . | .
O=C(O)CNc1nc(-c2ccccc2)c2cc([N+](=O)[O-])ccc2n1 | . | 61* | . | -3 | .
COc1ccc(OC)c(NC(=O)c2cc3c(Cl)nc4ccccc4c3s2)c1 | . | 52* | . | -1 | .
Cc1ccc(-c2ccc(CN3C(C)C(=O)N(Cc4cn(Cc5ccco5)nn4)CCS3(=O)=O)cc2)c(C)c1 (stereo not drawn) | -8 | -16 | 5 | . | 27*
O=C(CC1CC1)N1[C@H](CO)[C@@H](c2ccccc2)C12CN(Cc1cccnc1)C2 | 12 | 5 | 0 | . | -3
CCOc1ncccc1C(=O)Nc1ccc(F)cc1 | 1 | -18 | -10 | 6 | 5
O=C(Nc1ccc(S(=O)(=O)N2CCOCC2)cc1)c1ccc(=O)[nH]c1 | 1 | 43* | -2 | . | -3
O=C(CCN1CCCCC1)N[C@@H]1C=C[C@H](CC(=O)N2CCC(Cc3ccccc3)CC2)O[C@H]1CO | 1 | 11 | -3 | . | 15*
CCOc1ccc(C(=O)O/N=C(\N)c2ccccn2)cc1OCC | -1 | 87* | -8 | -4 | -1
C[C@@H]1CN([C@H](C)CO)C(=O)c2cccc(N(C)C)c2O[C@H]1CN(C)C | 4 | 20 | 1 | . | -1
COc1ccccc1-c1ccc2c(c1)[C@@H]1[C@@H](CCN1C(=O)c1ccncc1)[C@@H](CO)N2 | 4 | 4 | 5 | . | -3
O=C(C[C@@H]1C=C[C@H](NC(=O)CCN2CCCCC2)[C@@H](CO)O1)Nc1nccs1 | 2 | 2 | 4 | . | 3
SMILES | S100A4 inh HTS | INS-1E GSIS act | ERp5 inh | PDI turbidity | SIRT5 block
O=C(O)c1cccc(-c2ccc(/C=c3/sc4nc5ccccc5n4c3=O)o2)c1 | -8 | 2 | 3 | -7 | 30*
O=C(C[C@@H]1CC[C@H](NS(=O)(=O)c2ccc(F)cc2)[C@H](CO)O1)N1CCN(c2ccccc2)CC1 | -5 | -4 | -1 | . | 20*
CCN(CC)c1nc2c(c(=O)[nH]c(=O)n2C)n1Cc1ccccc1 | 7 | 38 | -1 | 4 | 102*
CCCC(=O)Nc1ccc2c(c1)C(=O)N(C)[C@H]1CC[C@H](CC(=O)OC)O[C@H]1CO2 | . | 14 | . | . | .
CCC(=O)N[C@@H]1C=C[C@@H](CC(=O)NCc2ccccc2OC)O[C@H]1CO | 2 | 1 | -3 | . | 6
CCc1ccccc1Nc1nc(N)nc(CSCC(=O)Nc2ccc(C)c(C)c2)n1 | -2 | -17 | 0 | -10 | 16*
CC(C)C(=O)Nc1ccc2c(c1)C(=O)N(C)[C@H]1CC[C@H](CC(=O)Nc3cccc(F)c3)O[C@@H]1CO2 | 78* | -2 | -3 | . | -1
C[C@@H]1CCCCO[C@H](CN(C)C(=O)Nc2ccc(C(F)(F)F)cc2)[C@H](C)CN([C@H](C)CO)C(=O)c2cc(NS(=O)(=O)c3cccs3)ccc2O1 | 3 | -2 | 10 | . | 1
COc1ccc(/C(C)=N/Nc2ccc(C(=O)O)cc2)cc1OC | . | 63* | . | 5 | .
NC(=O)C1CCN(C(=O)CCNS(=O)(=O)c2ccccc2F)CC1 | 18 | 48* | 5 | 0 | 0
COc1ccc(/C=N/NC(=O)c2ccc(COc3ccccc3Cl)o2)c(OC)c1C | . | 152* | . | 1 | .
CC(C)C#Cc1ccc2c(c1)O[C@H](CN(C)C(=O)c1cccc(F)c1)[C@H](C)CN([C@@H](C)CO)S2(=O)=O | -34 | -3 | 1 | . | 7
CN(C)c1cncc(C(=O)O)c1 | 8 | 63* | -1 | 4 | -2
COc1ccc(-c2cnc3c(c2)C(=O)N([C@H](C)CO)C[C@H](C)[C@H](CN(C)C(=O)C2CCC2)O3)cc1 | -5 | 3 | 3 | . | -4
CN(C)CC(=O)Nc1ccc2c(c1)[C@H]1C[C@H](CC(=O)N3CCc4ccccc4C3)O[C@H](CO)[C@H]1O2 | 10 | -6 | 1 | . | -1
COc1ccc(-c2ccc(SCC(=O)Nc3cc(C)on3)nn2)cc1OC | . | 57* | . | -1 | .
Cc1ccc(S(=O)(=O)N(C)C[C@H]2OCCCC[C@H](C)Oc3ccc(NC(=O)NC(C)C)cc3C(=O)N([C@H](C)CO)C[C@@H]2C)cc1 | 1 | -20 | 0 | . | 2
CO[C@H]1CN(C)C(=O)c2cc(NS(C)(=O)=O)ccc2OC[C@H](C)N(C)C[C@H]1C | 29 | -4 | 2 | . | -3
O=C(Nc1ccccc1N1CCOCC1)C1=NN(c2ccccc2)C(=O)CC1 | -3 | 50* | 5 | 5 | 2
CCC(CC)NC(=O)CN1CCN(S(=O)(=O)c2cccs2)CC1 | -2 | 47* | -1 | 10 | -3
CCc1cc2c(COC(=O)c3cc(S(=O)(=O)N4CCOCC4)ccc3F)cc(=O)oc2cc1O | 1 | . | -2 | 9 | 13
C[C@@H]1CN([C@@H](C)CO)C(=O)c2cccc(NC(=O)C3CC3)c2O[C@H]1CN(C)S(=O)(=O)c1cn(C)cn1 | 2 | 21 | -4 | . | 1
CO[C@@H]1CN(C)C(=O)c2ccc(NS(C)(=O)=O)cc2OC[C@@H](C)N(C(=O)C2CCCC2)C[C@H]1C | 5 | 0 | -1 | . | .
